Screening data as filed in PubChem BioAssay.
hiPSC survival = enhancers of human iPSC single-cell survival. hiPSC single-cell survival, ATPlite luminescence; 100% = ROCK inhibitor wells, 0% = DMSO. survival enhancement, % at 20 µM. 360,000 compounds, 0.044% hits; in the data active = survival enhancement above about 18%;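 also: cells exposed to compounds for 16 hours before the ATP read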
MT1-MMP act inh = inhibitors of human MT1-MMP activation; P50281; HT1080 RFP-PRO-GFP cells, GFP/RFP ratio fluorescence, overnight; percent of plate control window, DMSO zero; GFP/RFP ratio change, % at 20 µM; 360,000 compounds, 0.061% hits; AID 651647;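 active = GFP/RFP ratio change of at least 30% with cell ATP level not reduced by more than half and red fluorescence within 50% of control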
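Test system: HT1080 RFP-PRO-GFP cells; Benchmarks: DMSO and RFP-L50D-GFP cell wells; Timing: cells overnight before dosing, compound overnight, 37 °C, 5% CO2; Compound: one 20 µM compound dose with 1% DMSO; Read-out: GFP/RFP fluorescence ratio.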
PREPL inhibitor = human PREPL enzyme inhibition | Q4J6C6 | recombinant PREPL, fluorescence polarization activity-based probe | inhibition, % at 5.96 µM | 320,000 compounds, 0.68% hits;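 also: 0% = enzyme with DMSO and 100% = wells lacking enzyme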
Target sequence (Q4J6C6 whole entry, looked up): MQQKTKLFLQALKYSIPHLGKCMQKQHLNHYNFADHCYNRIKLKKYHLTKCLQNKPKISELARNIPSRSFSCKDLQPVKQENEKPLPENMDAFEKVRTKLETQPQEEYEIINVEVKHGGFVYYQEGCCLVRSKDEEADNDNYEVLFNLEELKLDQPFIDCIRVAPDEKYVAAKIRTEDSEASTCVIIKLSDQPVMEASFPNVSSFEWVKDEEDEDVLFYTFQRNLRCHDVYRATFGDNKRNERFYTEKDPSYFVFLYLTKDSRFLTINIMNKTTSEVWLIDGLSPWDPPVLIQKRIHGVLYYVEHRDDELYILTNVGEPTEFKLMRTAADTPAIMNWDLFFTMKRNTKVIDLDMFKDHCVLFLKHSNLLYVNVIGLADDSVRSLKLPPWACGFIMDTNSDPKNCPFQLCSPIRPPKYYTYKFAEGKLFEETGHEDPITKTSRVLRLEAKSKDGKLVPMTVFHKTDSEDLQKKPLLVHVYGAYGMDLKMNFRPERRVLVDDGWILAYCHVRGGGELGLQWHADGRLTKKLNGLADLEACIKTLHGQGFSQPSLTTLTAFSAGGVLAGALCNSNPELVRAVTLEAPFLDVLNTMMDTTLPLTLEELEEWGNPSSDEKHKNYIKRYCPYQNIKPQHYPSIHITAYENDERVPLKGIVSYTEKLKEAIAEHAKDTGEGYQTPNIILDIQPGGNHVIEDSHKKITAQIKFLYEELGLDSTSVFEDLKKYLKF
E coli Lon inh = inhibitors of E. coli Lon protease; purified E. coli Lon protease, fluorescence polarization; P0A9M0; inhibition, % at 7.94 µM; 360,000 compounds, 0.42% hits; AID 602123; in the data active = inhibition above about 13%, passing the limit was not always enough;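 also: 0% = enzyme with probe and DMSO and 100% = no enzyme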
Tb MetRS inh = blocks T. brucei methionyl-tRNA synthetase activity; purified T. brucei MetRS, ATP depletion, Kinase-Glo luminescence; inhibition, % at 11.9 µM; 360,000 compounds, 0.4% hits;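 active = inhibition above a per-plate cutoff of the control wells' mean inhibition plus 3 SD, cut at about 5.5% in these data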;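 also: 0% = DMSO wells median and 100% = median of wells with control inhibitor compound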
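Material – parasite MetRS enzyme · Medium – HEPES-MgCl2-KCl buffer plus DTT, spermine, BSA, pyrophosphatase · Reagent – ATP, methionine and E. coli bulk tRNA substrates · Times – 15 min enzyme-compound preincubation, 2 h reaction, 10 min detection, 25 °C · Measured by – luminescence of leftover ATP · Evaluation – percent inhibition relative to median high and low control wells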
SKN-1 inh = blocks SKN-1 activity in C. elegans; inhibition, % at 21.8 µM; C. elegans VP596 Pgst-4::GFP/RFP ratio, acrylamide-induced, 24 h; AID 624304; 360,000 compounds, 0.49% hits;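 active = interference check ratio from 0.5 to 1.5 plus GFP to RFP signal ratio inhibition reaching or exceeding a fixed threshold, cut at about 30% in these data, passing the limit was not always enough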
PREPL inh cf = human PREPL inhibition, confirmation | shares compounds with PREPL inhibitor | recombinant PREPL, fluorescence polarization activity probe | inhibition, % at 5.96 µM | 2,000 compounds, 67% hits;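 also: 0% = protein with DMSO and 100% = wells lacking protein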
Starred values were filed as active, the others as inactive. Hits are enriched below; roughly 1.8% of the tested compounds scored in any of these assays. Rule as the data show it, unless noted: active = inhibition above about 43%; inactive = the rest.

What do the screens show for `Cc1ccc(C)c(S(=O)(=O)N2CCN(C(=O)CCCc3c[nH]c4ccccc34)CC2)c1`?
hiPSC survival: 0; MT1-MMP act inh: -4; PREPL inhibitor: 47*; E coli Lon inh: -12; Tb MetRS inh: 0; SKN-1 inh: 9; PREPL inh cf: 35

What do the screens show for `C[C@@H]1O[C@@H](Oc2c(-c3cc(O)c(O)c(O)c3)oc3cc(O)cc(O)c3c2=O)[C@H](O)[C@H](O)[C@H]1O`?
hiPSC survival: 0; MT1-MMP act inh: 3; PREPL inhibitor: 48*; E coli Lon inh: 17; Tb MetRS inh: 1; SKN-1 inh: 12; PREPL inh cf: 20

Results for COc1ccc(C(=O)NCc2ccc3c(c2)cc(C)n3C)cc1OC ?
hiPSC survival: 0; MT1-MMP act inh: 41; PREPL inhibitor: 10; E coli Lon inh: 15; Tb MetRS inh: 2; SKN-1 inh: 48

What do the screens show for `Cc1ccc(S(=O)(=O)N2CCCCC2)cc1NC(=O)C1CCCO1` (centres undefined)?
hiPSC survival: 3; MT1-MMP act inh: 0; PREPL inhibitor: 4; E coli Lon inh: 0; Tb MetRS inh: -1; SKN-1 inh: 7

Results for CC(C)NCC(O)Cn1c2c(c3ccccc31)CCc1c-2cnn1-c1ccccc1 (centres undefined) ?
hiPSC survival: -4; MT1-MMP act inh: 11; PREPL inhibitor: 66*; E coli Lon inh: -15; Tb MetRS inh: -2; SKN-1 inh: 30; PREPL inh cf: 82*

Results for CCOc1cc(OCC)cc(C(=O)N2CCC[C@@H]2C(=O)N2CCC[C@@H]2C(=O)NCc2ccccc2Cl)c1 ?
hiPSC survival: -1; MT1-MMP act inh: 4; E coli Lon inh: -8; Tb MetRS inh: -1; SKN-1 inh: 8

What do the screens show for `CCc1c(C)nc2cc(-c3ccc(OC)c(OC)c3)nn2c1N1CCCC1`?
hiPSC survival: 0; MT1-MMP act inh: -4; PREPL inhibitor: 45*; E coli Lon inh: 2; Tb MetRS inh: -1; SKN-1 inh: 9; PREPL inh cf: 38

Results for COc1ccc(O)c(/C=N/Nc2nc(Nc3ccccc3)nc(-n3nc(C)cc3C)n2)c1 ?
hiPSC survival: 0; MT1-MMP act inh: -29; PREPL inhibitor: 44*; E coli Lon inh: -6; Tb MetRS inh: -1; SKN-1 inh: 16; PREPL inh cf: 39

What do the screens show for `CN(C)S(=O)(=O)N(CC(=O)N1CCN(Cc2ccccc2)CC1)c1ccccc1`?
hiPSC survival: 0; MT1-MMP act inh: 11; PREPL inhibitor: -6; E coli Lon inh: -9; Tb MetRS inh: 0; SKN-1 inh: -10

How did Cc1cccc(OCC(=O)Nc2ccc(N3CCN(C(=O)c4ccccc4)CC3)cc2)c1C do in these assays?
hiPSC survival: 0; MT1-MMP act inh: -1; PREPL inhibitor: 53*; E coli Lon inh: -1; Tb MetRS inh: 0; SKN-1 inh: -3; PREPL inh cf: 54*

Results for CC(Oc1ccc2ccc(=O)oc2c1)C(=O)NC(Cc1c[nH]c2ccc(O)cc12)C(=O)O (centres undefined) ?
hiPSC survival: -1; MT1-MMP act inh: 1; PREPL inhibitor: -3; E coli Lon inh: -3; Tb MetRS inh: 1; SKN-1 inh: 8

What do the screens show for `CCOc1ccc(N(CC(=O)Nc2cccc(Br)c2)S(C)(=O)=O)cc1`?
hiPSC survival: 2; MT1-MMP act inh: 4; PREPL inhibitor: -52; E coli Lon inh: -6; Tb MetRS inh: 0; SKN-1 inh: 12

Results for O=C(Nc1nnc(SCCC2OCCO2)s1)C1CC(=O)N(c2ccc(F)cc2)C1 (centres undefined) ?
hiPSC survival: 1; MT1-MMP act inh: -4; PREPL inhibitor: 9; E coli Lon inh: -15; Tb MetRS inh: 0; SKN-1 inh: 16

What do the screens show for `COc1cc2c(C#N)c(N3CCN(C)CC3)nc(N)c2c(N)n1`?
hiPSC survival: -3; MT1-MMP act inh: -10; PREPL inhibitor: 45*; E coli Lon inh: -12; Tb MetRS inh: 0; SKN-1 inh: -18; PREPL inh cf: 34

What do the screens show for `O=c1[nH]c2ccccc2c2nc3ccccn3c12`?
hiPSC survival: -4; MT1-MMP act inh: 5; PREPL inhibitor: 12; E coli Lon inh: 7; Tb MetRS inh: -1; SKN-1 inh: 8

Results for Cc1cc2cc(CNC(=O)CC(C)C)ccc2n1C ?
hiPSC survival: 1; MT1-MMP act inh: 23; PREPL inhibitor: 5; E coli Lon inh: 12; Tb MetRS inh: -1; SKN-1 inh: 50

What do the screens show for `COc1ccccc1CN1CC(C(=O)N2CCC(OC)CC2)CCC1=O` (centres undefined)?
hiPSC survival: 0; MT1-MMP act inh: -2; PREPL inhibitor: -2; E coli Lon inh: -11; Tb MetRS inh: 0; SKN-1 inh: 16

How did CCOc1ccc(C=NNc2ccc(S(=O)(=O)Nc3ccccc3C(=O)O)cc2[N+](=O)[O-])cc1 do in these assays?
hiPSC survival: 0; MT1-MMP act inh: 18; PREPL inhibitor: 65*; E coli Lon inh: -18; Tb MetRS inh: 0; SKN-1 inh: -9; PREPL inh cf: 69*

Results for CCN1c2ccccc2N(C)C1(C)c1ccccc1 (centres undefined) ?
hiPSC survival: -4; MT1-MMP act inh: 2; PREPL inhibitor: 79*; E coli Lon inh: 28; Tb MetRS inh: 0; SKN-1 inh: 35; PREPL inh cf: 27

Results for Cn1ccc2cc(-c3ccc4ncnc(NCc5cccs5)c4c3)ccc21 ?
hiPSC survival: -2; MT1-MMP act inh: -3; PREPL inhibitor: 50*; E coli Lon inh: -4; Tb MetRS inh: 0; SKN-1 inh: 12; PREPL inh cf: 41

Results for CCN1/C(=C/c2cccc[n+]2C)Sc2ccc(OC)cc21 ?
hiPSC survival: -1; MT1-MMP act inh: -81; PREPL inhibitor: 48*; E coli Lon inh: -5; Tb MetRS inh: 0; SKN-1 inh: 4; PREPL inh cf: 46*

Results for CC(C)(C)C(=O)NC1(C(F)(F)F)NC(=O)N(Cc2ccccc2)C1=O (centres undefined) ?
hiPSC survival: -1; MT1-MMP act inh: -3; PREPL inhibitor: 12; E coli Lon inh: 0; Tb MetRS inh: 0; SKN-1 inh: 4

What do the screens show for `CC(C)(C)[C@H]1C=C(C(=O)N2CCN(Cc3ccc4c(c3)OCO4)CC2)O[C@@H](OCCCCO)C1`?
hiPSC survival: 0; MT1-MMP act inh: 8; PREPL inhibitor: 44*; E coli Lon inh: 13; Tb MetRS inh: 0; SKN-1 inh: 2; PREPL inh cf: 43

Results for COc1cc(/C=C2/C(=N)N3C(SC)=NSC3=NC2=O)ccc1OC(=O)c1ccco1 ?
hiPSC survival: 0; MT1-MMP act inh: 0; PREPL inhibitor: 54*; E coli Lon inh: -37; Tb MetRS inh: 0; SKN-1 inh: 0; PREPL inh cf: 64*

How did O=[N+]([O-])c1ccc(CSc2nc3ncc(Br)cc3[nH]2)cc1 do in these assays?
hiPSC survival: 0; MT1-MMP act inh: 2; PREPL inhibitor: 0; E coli Lon inh: -4; Tb MetRS inh: 2; SKN-1 inh: 8
